Experimental data: paper PMC9638899 (Nucleic Acids Research, 2022)
pKd: −log10 of the molar value. Values joined by “and” are separate entries in the source; they are usually repeats but may differ in a detail not shown here. Identical values can stand only once.

Assays:
Sis0455-R105G [1] = assay: ITC binding of cA4 to Sis0455-R105G; design: species or system Sulfolobus islandicus; details: 25°C, R105G mutant
In short: (§1)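 His-tagged Sis0455 mutants (site-directed) were expressed in E. coli BL21 pRARE and purified. Protein and cA4 were dialysed into 50 mM HEPES pH 8.0, 300 mM KCl. cA4 (~50 or 100 μM, syringe) was titrated into protein (~5 or 10 μM) at 25°C: one 0.4 μl injection, then 19 × 2 μl, 150 s apart, 750 rpm. cA4-into-buffer controls were run. Normalised heats were fitted to a single-site model.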

Sis0455 N138G [2] = assay: ITC binding of cA4 to Sis0455 N138G; design: species or system Sulfolobus islandicus; details: 25°C, N138G mutant
In short: as §1

Sis0455 [3] = assay: ITC binding of cA4 to Sis0455 wild type; design: species or system Sulfolobus islandicus
Sis0455-S11G = assay: ITC binding of cA4 to Sis0455-S11G; design: species or system Sulfolobus islandicus
Sis0455 T10G [4] = assay: ITC binding of cA4 to Sis0455 T10G; design: species or system Sulfolobus islandicus; details: 25°C, T10G mutant
In short: as §1

SisCsx1 [5] = assay: Binding of cA4 to SisCsx1; design: species or system Sulfolobus islandicus; details: SisCsx1 versus Sis0455
Sis0455 Q130G/Y133G [6] = assay: ITC binding of cA4 to Sis0455 Q130G/Y133G; design: species or system Sulfolobus islandicus; details: 25°C, Q130G/Y133G mutant
In short: as §1

SisCsx1 [7] = details: cited from earlier work
[8] = tested on: Sis0455 E17/E37 glycine substitution; assay: cA4 cleavage activity assay, LC ESI-MS, Sis0455 E17/E37 glycine substitution; assay type: biochemical, Sulfolobus islandicus; details: 40 μM cA4, 2 μM enzyme, 70°C, one hour, E17/E37 substituted by glycine
In short: (§2)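 Each 50 μl reaction held 40 μM cA4 and 2 μM His-tagged Sis0455 variant (E. coli-expressed) in 20 mM Tris pH 8.0, 100 mM NaCl, 1 mM EDTA, for 1 h at 70°C. A no-enzyme control was included. Reactions were stopped at 4°C, phenol-extracted, dried and taken up in 8.6 mM TEA pH 8.3. Products were separated on C18 reverse-phase UPLC (TEA/acetonitrile gradient, 30°C) and read by negative-ion ESI-MS. Runs were at least duplicates.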

Sis0455 T10G [9] = assay: cA4 cleavage activity assay, LC ESI-MS, Sis0455 T10 glycine substitution; assay type: biochemical, Sulfolobus islandicus; details: 40 μM cA4, 2 μM enzyme, 70°C, one hour, T10 substituted by glycine
In short: as §2

Sis0455-R105G [10] = assay: cA4 cleavage activity assay, LC ESI-MS, Sis0455-R105G; assay type: biochemical, Sulfolobus islandicus; details: 40 μM cA4, 2 μM enzyme, 70°C, one hour
In short: as §2

Sis0455-K106G [11] = assay: ITC binding of cA4 to Sis0455-K106G; design: species or system Sulfolobus islandicus; details: 25°C, K106G mutant
In short: as §1

Sis0811 [12] = assay: cA4 cleavage time course, LC ESI-MS, Sis0811; assay type: biochemical, Sulfolobus islandicus; details: 70°C
Sis0811 [13] = assay: Binding of cA4 to Sis0811; design: species or system Sulfolobus islandicus; details: Sis0811 versus SisCsx1
Sis0455 E17G/T37G = assay: ITC binding of cA4 to Sis0455 E17G/T37G; design: species or system Sulfolobus islandicus; details: 25°C, E17G/T37G mutant
In short: as §1

Sis0455 E41G/R134G = assay: ITC binding of cA4 to Sis0455 E41G/R134G; design: species or system Sulfolobus islandicus; details: 25°C, E41G/R134G mutant
In short: as §1

Sis0455-K106G [14] = assay: cA4 cleavage activity assay, LC ESI-MS, Sis0455-K106G; assay type: biochemical, Sulfolobus islandicus; details: 40 μM cA4, 2 μM enzyme, 70°C, one hour
In short: as §2

Sso2081 = Sso2081 versus Sso1393; cited from earlier work
Sis0455-E41G/R134G = assay: cA4 cleavage activity assay, LC ESI-MS, Sis0455-E41G/R134G; assay type: biochemical, Sulfolobus islandicus; details: 40 μM cA4, 2 μM enzyme, 70°C, one hour
In short: as §2

Sis0455 N138G [15] = assay: cA4 cleavage activity assay, LC ESI-MS, Sis0455 N138G; assay type: biochemical, Sulfolobus islandicus; details: 40 μM cA4, 2 μM enzyme, 70°C, one hour
In short: as §2

Sis0455 [16] = assay: cA4 cleavage activity assay and time course, LC ESI-MS, Sis0455; assay type: biochemical, Sulfolobus islandicus; details: time course, 40 μM cA4, 2 μM enzyme, 70°C
Sis0455 D75G = assay: ITC binding of cA4 to Sis0455 D75G; design: species or system Sulfolobus islandicus; details: 25°C, D75G mutant
In short: as §1

Sis0455 Q130G/Y133G [17] = assay: cA4 cleavage activity assay, LC ESI-MS, Sis0455 Q130G/Y133G; assay type: biochemical, Sulfolobus islandicus; details: 40 μM cA4, 2 μM enzyme, 70°C, one hour
In short: as §2

Question: With Cyclic tetraadenylate [cA4] as the substance, how does the cA4 binding (Sis0455-R105G [1]) read?
Answer: abolished cA4 binding

Question: What about the pKd (Sis0455 N138G [2]) of the same substance?
Answer: 7.98

Question: What about the pKd (Sis0455 [3]; ITC, 25°C, wild type Sis0455) of the same substance?
Answer: 8.66 and 8.70

Question: And the “higher affinity for cA4 of Sis0455 than Sis0811” value (Sis0455 [3]; Sis0455 versus Sis0811 (ref 37))?
Answer: 5 fold

Question: What about the pKd (Sis0455-S11G; ITC, 25°C, S11G variant) of the same substance?
Answer: 7.71

Question: What about the “decrease in the binding affinity” value (Sis0455-S11G; S11G variant versus wild type Sis0455) of the same substance?
Answer: ~10 fold

Question: What about the pKd (Sis0455 T10G [4]) of the same substance?
Answer: 7.45

Question: What about the “affinity for cA4 lower than Sis0455” value (SisCsx1 [5]) of the same substance?
Answer: 10 fold

Question: What about the pKd (Sis0455 Q130G/Y133G [6]) of the same substance?
Answer: 5.59

Question: What about the pKd (SisCsx1 [7]) of the same substance?
Answer: 7.70

Question: And the cA4 cleavage activity [8]?
Answer: did not affect catalysis

Question: What about the cA4 cleavage activity (Sis0455 T10G [9]) of the same substance?
Answer: did not affect catalysis

Question: And the cA4 cleavage activity (Sis0455-R105G [10])?
Answer: abrogated the nuclease activity

Question: And the pKd (Sis0455-K106G [11])?
Answer: 5.39

Question: What about the “time to cleave the second phosphodiester bond converting all the linear product in the P1 dinucleotide” value (Sis0811 [12]; Sis0811) of the same substance?
Answer: 30 min

Question: What about the “time to fully degrade cA4 producing 100% P1 product” value (Sis0811 [12]; Sis0811) of the same substance?
Answer: 50 min

Question: What about the “time to convert almost 100% of the cyclic molecule in the P3 linear product” value (Sis0811 [12]; Sis0811, first phosphodiester) of the same substance?
Answer: 20 min

Question: What about the “affinity higher than that of SisCsx1” value (Sis0811 [13]) of the same substance?
Answer: 2 fold

Question: And the pKd (Sis0455 E17G/T37G)?
Answer: 8.46

Question: What about the pKd (Sis0455 E41G/R134G) of the same substance?
Answer: 8.72

Question: What about the cA4 cleavage activity (Sis0455-K106G [14]) of the same substance?
Answer: abolished the cleavage activity

Question: And the “cA4 processing faster than Sso1393” value (Sso2081)?
Answer: 10 fold

Question: What about the cA4 cleavage activity (Sis0455-E41G/R134G) of the same substance?
Answer: showed cA4 as major specie

Question: What about the cA4 cleavage activity (Sis0455 N138G [15]) of the same substance?
Answer: did not affect catalysis

Question: What about the “time to fully degrade cA4 producing 100% P1 product” value (Sis0455 [16]) of the same substance?
Answer: 50 min

Question: What about the cA4 binding (Sis0455 D75G) of the same substance?
Answer: abolished cA4 binding

Question: What about the cA4 cleavage activity (Sis0455 Q130G/Y133G [17]) of the same substance?
Answer: did not affect catalysis
